Activity data for two compounds are collected here from ChEMBL document CHEMBL4052592, “Identification of Cyclic Depsipeptides and Their Dedicated Synthetase from Hapsidospora irregularis” (J Nat Prod, 2017).

Activity calls are given as the source filed them. The calls are words filed in the database; no cut-off is given here.

Holding throughout (assay type): cell-based
Data set [1] concerns the target Transient receptor potential cation channel subfamily A member 1 (Homo sapiens, UniProt O75762). Nature of the data set: Activation of human TRPA1 expressed in HEK293 cells assessed as induction of calcium influx at 100 uM by fluro 4-AM dye-based fluorescence assay. The note with it: hek293, 100 µM. Summed up:
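Stable HEK-293 line grown to confluence on gelatin-coated wells (DMEM:F12, 5% FBS, geneticin 300 μg/mL). Cells loaded 1 h at 37 °C with Fluo 4-Direct/LHC-9, washed into LHC-9 with 1 mM probenecid and Trypan Red, then held 30 min at 37 °C. Compound added at 3× in calcium assay buffer. Fluorescence read 1 min at 37 °C as max ΔF/s versus medium only, expressed as % of 250 μM 2,4-ditert-butylphenol response. At least three replicates.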

Data set [2] deals with Transient receptor potential cation channel subfamily M member 8 (Homo sapiens) (UniProt Q7Z2W7). Nature of the data set: Activation of human TRPM8 expressed in HEK293 cells assessed as induction of calcium influx at 100 uM by fluro 4-AM dye-based fluorescence assay. Summed up:
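Uses the same HEK-293 stable-line culture and Fluo 4-AM loading (1 h, 37 °C), followed by the probenecid/Trypan Red LHC-9 wash and 30 min equilibration at 37 °C. Treatment is made at 3× in LHC9. Max ΔF/s is read over 1 min at 37 °C, normalized to medium-only and given as % of the 25 μM icilin control. Three or more replicates.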

For data set [3], the target named is T1, Transient receptor potential cation channel subfamily V member 3 (Homo sapiens) (UniProt Q8NET8).
T1 sequence (whole entry): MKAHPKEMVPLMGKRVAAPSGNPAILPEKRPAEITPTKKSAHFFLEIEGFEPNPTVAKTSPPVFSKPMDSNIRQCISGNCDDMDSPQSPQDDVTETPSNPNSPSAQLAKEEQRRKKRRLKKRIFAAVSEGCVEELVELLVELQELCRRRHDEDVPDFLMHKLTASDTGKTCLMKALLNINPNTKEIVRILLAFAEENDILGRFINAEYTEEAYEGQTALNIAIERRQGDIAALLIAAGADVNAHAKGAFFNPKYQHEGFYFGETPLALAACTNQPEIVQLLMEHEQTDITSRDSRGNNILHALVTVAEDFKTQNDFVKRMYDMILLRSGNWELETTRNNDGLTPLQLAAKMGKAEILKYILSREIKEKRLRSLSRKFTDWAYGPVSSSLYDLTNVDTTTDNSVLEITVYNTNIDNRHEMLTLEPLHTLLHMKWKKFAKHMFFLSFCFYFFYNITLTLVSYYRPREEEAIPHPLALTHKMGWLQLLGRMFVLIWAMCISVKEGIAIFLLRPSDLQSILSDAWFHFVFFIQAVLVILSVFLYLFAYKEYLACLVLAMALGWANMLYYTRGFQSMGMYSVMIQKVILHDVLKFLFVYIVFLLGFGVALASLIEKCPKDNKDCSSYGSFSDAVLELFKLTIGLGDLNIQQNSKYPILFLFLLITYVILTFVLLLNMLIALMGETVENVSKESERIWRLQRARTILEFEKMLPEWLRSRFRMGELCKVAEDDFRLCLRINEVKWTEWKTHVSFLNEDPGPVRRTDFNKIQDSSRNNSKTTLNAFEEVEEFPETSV
Nature of the data set: Activation of human TRPV3 expressed in HEK293 cells assessed as induction of calcium influx at 100 uM by fluro 4-AM dye-based fluorescence assay. In a few lines: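 Confluent HEK-293 cells stably expressing the channel are dye-loaded 1 h at 37 °C, washed, and equilibrated 30 min at 37 °C in LHC-9 with 1 mM probenecid. Compounds are dosed at 3× in calcium assay buffer. The 1-min read at 37 °C gives max ΔF/s over medium, reported as % of the 300 μM carvacrol agonist control. At least three replicates.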

Data set [4] deals with Transient receptor potential cation channel subfamily V member 4 (Homo sapiens) (UniProt Q9HBA0). The data set can be described thus: Activation of human TRPV4 expressed in HEK293 cells assessed as induction of calcium influx at 100 uM by fluro 4-AM dye-based fluorescence assay. Summed up:
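HEK-293 stable overexpressors on gelatin-coated plates are loaded with Fluo 4-AM (1 h, 37 °C), then given probenecid/Trypan Red LHC-9 and 30 min at 37 °C. Treatments are prepared at 3× in LHC9, with 1-min monitoring at 37 °C. Max ΔF/s versus medium only is given as % of the 30 nM GSK1016790A control. Three replicates minimum.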

The target in data set [5] is Transient receptor potential cation channel subfamily V member 1 (Homo sapiens) (UniProt Q8NER1). Nature of the data set: Activation of human TRPV1 expressed in BEAS-2B cells assessed as induction of calcium influx at 100 uM by fluro 4-AM dye-based fluorescence assay. Summed up:
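TRPV1-overexpressing BEAS-2B cells are loaded with Fluo 4-Direct/LHC-9 at room temperature, washed into LHC-9 containing probenecid and Trypan Red, and incubated 30 min at 37 °C. Test solution is made at 3× in LHC9. Fluorescence is followed 1 min at 37 °C. Max ΔF/s relative to medium is expressed as % of the response to 10 μM capsaicin. Minimum triplicate.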

Chain of Transient receptor potential cation channel subfamily M member 8 (Homo sapiens) (Q7Z2W7 whole entry, looked up): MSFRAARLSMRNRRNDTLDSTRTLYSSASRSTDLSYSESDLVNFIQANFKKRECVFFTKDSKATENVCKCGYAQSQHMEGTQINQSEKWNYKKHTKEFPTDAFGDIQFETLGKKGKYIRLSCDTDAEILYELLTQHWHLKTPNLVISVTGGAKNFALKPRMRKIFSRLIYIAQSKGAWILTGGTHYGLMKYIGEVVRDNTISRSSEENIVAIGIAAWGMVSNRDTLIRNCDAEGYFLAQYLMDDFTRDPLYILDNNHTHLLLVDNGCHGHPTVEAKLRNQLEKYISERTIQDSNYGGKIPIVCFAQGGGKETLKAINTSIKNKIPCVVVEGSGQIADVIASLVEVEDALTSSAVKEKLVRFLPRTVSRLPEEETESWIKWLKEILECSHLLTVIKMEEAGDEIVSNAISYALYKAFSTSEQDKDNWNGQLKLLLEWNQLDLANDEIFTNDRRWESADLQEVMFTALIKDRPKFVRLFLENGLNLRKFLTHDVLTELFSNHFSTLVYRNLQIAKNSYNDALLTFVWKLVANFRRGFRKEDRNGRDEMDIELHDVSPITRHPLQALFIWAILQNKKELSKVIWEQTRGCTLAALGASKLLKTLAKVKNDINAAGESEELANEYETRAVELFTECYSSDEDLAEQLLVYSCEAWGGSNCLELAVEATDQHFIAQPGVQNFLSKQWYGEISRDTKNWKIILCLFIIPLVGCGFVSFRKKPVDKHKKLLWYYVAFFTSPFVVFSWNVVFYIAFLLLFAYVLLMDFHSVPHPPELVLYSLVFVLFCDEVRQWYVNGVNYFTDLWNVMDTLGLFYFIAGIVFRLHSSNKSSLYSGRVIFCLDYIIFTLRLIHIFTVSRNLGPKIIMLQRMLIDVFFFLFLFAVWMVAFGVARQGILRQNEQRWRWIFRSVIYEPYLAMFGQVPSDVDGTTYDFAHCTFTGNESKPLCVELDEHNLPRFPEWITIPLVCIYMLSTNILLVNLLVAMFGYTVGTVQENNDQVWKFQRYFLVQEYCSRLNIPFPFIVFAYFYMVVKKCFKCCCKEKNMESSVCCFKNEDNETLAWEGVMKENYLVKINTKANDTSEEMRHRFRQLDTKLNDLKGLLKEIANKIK
Chain of Transient receptor potential cation channel subfamily A member 1 (O75762 whole entry): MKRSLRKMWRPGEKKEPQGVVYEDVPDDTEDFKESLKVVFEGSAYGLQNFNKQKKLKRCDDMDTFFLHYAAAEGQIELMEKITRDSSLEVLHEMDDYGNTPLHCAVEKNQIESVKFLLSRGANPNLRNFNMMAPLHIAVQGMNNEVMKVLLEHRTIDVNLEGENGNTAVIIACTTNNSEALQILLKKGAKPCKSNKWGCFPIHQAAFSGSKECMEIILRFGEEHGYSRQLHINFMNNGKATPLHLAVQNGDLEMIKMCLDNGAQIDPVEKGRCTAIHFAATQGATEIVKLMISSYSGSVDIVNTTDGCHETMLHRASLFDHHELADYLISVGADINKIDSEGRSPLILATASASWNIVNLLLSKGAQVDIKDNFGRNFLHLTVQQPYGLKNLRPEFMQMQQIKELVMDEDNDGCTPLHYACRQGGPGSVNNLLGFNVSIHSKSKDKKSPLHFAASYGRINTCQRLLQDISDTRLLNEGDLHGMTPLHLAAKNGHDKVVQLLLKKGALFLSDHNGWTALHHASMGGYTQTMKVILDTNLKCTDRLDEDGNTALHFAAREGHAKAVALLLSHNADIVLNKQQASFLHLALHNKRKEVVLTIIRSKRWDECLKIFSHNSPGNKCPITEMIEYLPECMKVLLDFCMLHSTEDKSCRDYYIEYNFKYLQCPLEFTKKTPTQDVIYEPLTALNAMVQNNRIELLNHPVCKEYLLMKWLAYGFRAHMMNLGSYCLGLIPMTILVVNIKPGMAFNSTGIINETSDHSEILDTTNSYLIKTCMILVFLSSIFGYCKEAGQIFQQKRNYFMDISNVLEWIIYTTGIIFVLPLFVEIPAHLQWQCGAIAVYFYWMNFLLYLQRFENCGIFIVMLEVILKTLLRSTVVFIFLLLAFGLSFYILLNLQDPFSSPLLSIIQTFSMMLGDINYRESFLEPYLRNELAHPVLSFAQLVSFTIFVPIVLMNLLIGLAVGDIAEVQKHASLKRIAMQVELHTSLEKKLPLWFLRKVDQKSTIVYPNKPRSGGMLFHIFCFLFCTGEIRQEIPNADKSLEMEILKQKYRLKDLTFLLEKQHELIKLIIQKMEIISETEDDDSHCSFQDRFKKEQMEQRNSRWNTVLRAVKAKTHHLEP
Chain of Transient receptor potential cation channel subfamily V member 1 (Homo sapiens) (Q8NER1 whole entry): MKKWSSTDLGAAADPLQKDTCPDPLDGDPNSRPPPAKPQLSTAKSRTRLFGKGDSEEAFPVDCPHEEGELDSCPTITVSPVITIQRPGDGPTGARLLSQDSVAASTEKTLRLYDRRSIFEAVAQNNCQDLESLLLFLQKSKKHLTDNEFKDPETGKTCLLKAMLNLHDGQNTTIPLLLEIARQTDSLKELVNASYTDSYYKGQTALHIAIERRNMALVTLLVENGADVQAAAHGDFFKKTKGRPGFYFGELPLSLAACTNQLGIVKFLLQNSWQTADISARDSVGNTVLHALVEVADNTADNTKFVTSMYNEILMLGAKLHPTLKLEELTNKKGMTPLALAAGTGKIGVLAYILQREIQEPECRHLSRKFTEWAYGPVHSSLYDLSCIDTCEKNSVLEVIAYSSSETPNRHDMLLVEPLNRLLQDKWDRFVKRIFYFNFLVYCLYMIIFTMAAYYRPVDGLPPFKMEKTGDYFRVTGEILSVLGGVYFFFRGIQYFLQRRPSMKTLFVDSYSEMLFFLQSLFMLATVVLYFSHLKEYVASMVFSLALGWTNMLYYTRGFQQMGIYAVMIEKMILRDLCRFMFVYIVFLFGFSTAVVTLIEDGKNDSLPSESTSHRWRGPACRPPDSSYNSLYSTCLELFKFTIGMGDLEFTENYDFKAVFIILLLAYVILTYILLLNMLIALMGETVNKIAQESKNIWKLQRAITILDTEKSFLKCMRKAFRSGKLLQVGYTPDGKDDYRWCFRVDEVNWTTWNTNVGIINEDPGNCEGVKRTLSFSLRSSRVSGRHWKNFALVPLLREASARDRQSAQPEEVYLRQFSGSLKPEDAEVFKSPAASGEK
Chain of Transient receptor potential cation channel subfamily V member 4 (Homo sapiens) (Q9HBA0 whole entry): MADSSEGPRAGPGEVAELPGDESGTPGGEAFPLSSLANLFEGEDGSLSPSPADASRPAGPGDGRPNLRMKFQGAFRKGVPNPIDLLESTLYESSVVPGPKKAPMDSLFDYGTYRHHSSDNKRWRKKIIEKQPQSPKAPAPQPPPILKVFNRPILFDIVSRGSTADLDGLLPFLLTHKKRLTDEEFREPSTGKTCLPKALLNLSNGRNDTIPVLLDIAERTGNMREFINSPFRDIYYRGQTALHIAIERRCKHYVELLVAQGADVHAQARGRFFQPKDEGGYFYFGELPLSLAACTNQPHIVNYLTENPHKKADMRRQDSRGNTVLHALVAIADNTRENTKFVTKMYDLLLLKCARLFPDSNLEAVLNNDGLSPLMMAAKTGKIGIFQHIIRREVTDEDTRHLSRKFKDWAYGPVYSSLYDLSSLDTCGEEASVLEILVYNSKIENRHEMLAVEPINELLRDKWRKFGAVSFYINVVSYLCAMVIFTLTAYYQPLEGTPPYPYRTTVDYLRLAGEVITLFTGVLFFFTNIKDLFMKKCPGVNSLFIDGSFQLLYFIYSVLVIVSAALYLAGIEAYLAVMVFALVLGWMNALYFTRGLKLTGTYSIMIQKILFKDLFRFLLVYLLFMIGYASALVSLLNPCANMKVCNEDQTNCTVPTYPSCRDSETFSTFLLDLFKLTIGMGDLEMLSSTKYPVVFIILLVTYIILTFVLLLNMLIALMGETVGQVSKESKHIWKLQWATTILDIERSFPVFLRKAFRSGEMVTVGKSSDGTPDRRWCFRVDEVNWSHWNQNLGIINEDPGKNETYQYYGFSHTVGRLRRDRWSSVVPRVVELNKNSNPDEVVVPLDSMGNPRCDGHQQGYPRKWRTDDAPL

With `CC(C)C[C@@H]1NC(=O)[C@@H](CC(C)C)OC(=O)CCNC(=O)[C@H](Cc2ccccc2)NC(=O)[C@H](CC(C)C)OC1=O`, the outcome in data set [1] was Active. Moreover, the outcome in data set [2] was Active. Besides, the result in data set [3], in data set [4] and in data set [5] was inactive.

With `CC(C)C[C@@H]1NC(=O)[C@@H](CC(C)C)OC(=O)CCNC(=O)[C@H](Cc2ccc(O)cc2)NC(=O)[C@H](CC(C)C)OC1=O`, the result in data set [1] was Active. Also, in data set [2], the outcome was Active. Moreover, the outcome in data set [3], in data set [4] and in data set [5] was inactive.
